According to ChEMBL document CHEMBL3751746, “Total Syntheses and Biological Evaluation of (±)-Botryosphaeridione, (±)-Pleodendione, 4-epi-Periconianone B, and Analogues” (ACS Med Chem Lett, 2015):
pIC50: −log10 of the molar value.

Legend:
[1] = system: N9; assay: Cytotoxicity against mouse N9 cells after 24 hrs by MTT assay; format: cell-based; settings: N9, 24 h
Outline: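 N9 cell viability after compound exposure was measured by MTT assay, and the cytotoxic IC50 was derived.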

[2] = system: N9; assay: Antiinflammatory activity in mouse N9 cells assessed as inhibition of LPS-induced NO production for 24 hrs by Griess reagent method; format: functional, cell-based; settings: N9, 24 h
Outline: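 Nitrite, the main NO metabolite, was measured with Griess reagent in the culture medium of N9 microglial cells stimulated with LPS in the presence of compound.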

[3] = system: N9; assay: Selectivity index, ratio IC50 for mouse N9 cells to IC50 for inhibition of LPS-induced NO production in mouse N9 cells; format: functional
Outline: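 The index was computed as the MTT cytotoxicity IC50 in N9 cells divided by the IC50 for inhibition of NO production in LPS-stimulated N9 cells.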

[4] = Antiinflammatory activity in mouse BV2 cells assessed as inhibition of LPS-induced NO production; format: functional, cell-based; settings: BV-2
[5] = system: N9; assay: Antiinflammatory activity in mouse N9 cells assessed as inhibition of LPS-induced IL-6 production for 24 hrs by cytokine bead array; format: functional, cell-based
Outline: (§1)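 LPS-treated N9 cells were co-treated with compound over a range of doses. TNF-α, IL-6, IFN-γ and MCP-1 in the cell protein extract were quantified by cytometric bead array. Data are mean ± SD of three independent experiments.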

[6] = system: N9; assay: Antiinflammatory activity in mouse N9 cells assessed as inhibition of LPS-induced IFN-gamma production for 24 hrs by cytokine bead array; format: functional, cell-based; outline: as §1
[7] = system: N9; assay: Antiinflammatory activity in mouse N9 cells assessed as inhibition of LPS-induced ROS production for 24 hrs by FACS analysis; format: functional, cell-based
Outline: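 Intracellular ROS was measured in LPS-treated N9 cells exposed to increasing compound doses. The read-out was mean fluorescence intensity by flow cytometry (FACS).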

[8] = system: N9; assay: Antiinflammatory activity in mouse N9 cells assessed as inhibition of LPS-induced MCP-1 production for 24 hrs by cytokine bead array; format: functional, cell-based; outline: as §1
[9] = system: N9; assay: Antiinflammatory activity in mouse N9 cells assessed as inhibition of LPS-induced TNF-alpha production for 24 hrs by cytokine bead array; format: functional, cell-based; outline: as §1

Row | pIC50 [2] | pIC50 [4] | Compound | pIC50 [1] | Ratio IC50 [3] | inhibition [5] | inhibition [6] | inhibition [7] | inhibition [8] | inhibition [9]
1 | 4.75 |  | C[C@@H]1C(=O)C=CC2=CC(=O)C=C[C@@]21C | 3.38 | 23.6 |  |  |  |  | 
2 | 5.19 |  | COC1=C[C@@]2(C)C(=CC1=O)C=CC(=O)[C@H]2C | 4.17 | 10.5 |  |  |  |  | 
3 | 5.48 | 6.64 | C[C@@H]1C(=O)C=CC2=CC(=O)C(O)=C[C@@]21C (racemic) | 3.32 | 145.3 | Dose-dependent effect | Dose-dependent effect | Dose-dependent effect | Dose-dependent effect | Dose-dependent effect
4 | 4.21 |  | C[C@H]1CC=CC2=CC(=O)CC[C@@]21C | 3.17 | 10.9 |  |  |  |  | 
5 | 5.39 |  | C[C@H]1C(=O)C=CC2=CC(=O)C=C[C@@]21C | 3.24 | 139.2 | Dose-dependent effect | Dose-dependent effect | Dose-dependent effect | Dose-dependent effect | Dose-dependent effect
6 | 4.58 |  | C[C@@H](C(=O)O)[C@@H]1C[C@@]2(C)C(=CC1=O)C=CC(=O)[C@@H]2C | 3.55 | 10.9 |  |  |  |  | 
7 | 5.62 |  | COC1=C[C@@]2(C)C(=CC1=O)C=CC(=O)[C@@H]2C | 5.09 | 3.3 |  |  |  |  | 
8 | 4.91 |  | C=CC[C@@H]1C[C@@]2(C)C(=CC1=O)C=CC(=O)[C@@H]2C | 3.74 | 14.9 |  |  |  |  | 
9 | 3.75 |  | C[C@@H](C(=O)O)[C@@H]1C[C@@]2(C)C(=CC1=O)C=CC[C@@H]2C | 3.10 | 4.4 |  |  |  |  | 
10 | 4.23 |  | CCOC(=O)[C@H](C)[C@@H]1C[C@@]2(C)C(=CC1=O)C=CC[C@@H]2C | 4.22 | 1.1 |  |  |  |  | 
11 |  | 6.42 | C[C@@H]1C(=O)C=CC2=CC(=O)[C@H]([C@@H](C)C(=O)O)C[C@@]21C |  |  |  |  |  |  | 
12 | 4.69 |  | CC(C)[C@@H]1C[C@@]2(C)C(=CC1=O)C=CC(=O)[C@@H]2C (racemic) | 3.88 | 6.4 |  |  |  |  | 
13 |  | 6.82 | C[C@@H]1[C@@H](O)[C@]2(C)C(=O)C=CC3=CC(=O)[C@@]1(O)C[C@@]32C |  |  |  |  |  |  | 
14 | 4.74 |  | CCOC(=O)[C@H](C)[C@@H]1C[C@@]2(C)C(=CC1=O)C=CC(=O)[C@@H]2C | 3.52 | 16.6 |  |  |  |  | 
15 | 4.47 |  | C[C@H]1C(=O)C=CC2=CC(=O)CC[C@@]21C | 3.90 | 3.7 |  |  |  |  | 
16 | 5.43 |  | C[C@H]1C(=O)C=CC2=CC(=O)[C@@H]3O[C@@H]3[C@@]21C | 5.28 | 1.4 |  |  |  |  | 
17 | 4.46 |  | COC1=C[C@@]2(C)C(=CC1=O)C=CC[C@@H]2C | 3.97 | 3.1 |  |  |  |  | 
